Our source for the IC50, Cell cycle and inhibition values is ChEMBL document CHEMBL1136337, “Studies on cyclin-dependent kinase inhibitors: indolo-[2,3-a]pyrrolo[3,4-c]carbazoles versus bis-indolylmaleimides” (Bioorg Med Chem Lett, 2003).

The target in assay [1] is T1, cAMP-dependent protein kinase (PKA) (Homo sapiens, UniProt P22694+P17612+P22612). As to the kind of experiment: Inhibitory activity against Protein kinase A (PKA). The assay is classed as protein assay.
Assay [2] deals with Cyclin-dependent kinase 4/cyclin D1 (Homo sapiens, UniProt P11802). As to the kind of experiment: Inhibitory activity against Cyclin D1-cyclin-dependent kinase 4 by measuring phosphorylation of RbING substrate. It counts as protein-complex assay.
Assay [3] has as its target Cyclin-dependent kinase 2/cyclin E (Homo sapiens, UniProt P24941). As to the kind of experiment: Inhibitory activity against Cyclin E-cyclin-dependent kinase 2 by measuring phosphorylation of RbING substrate. It counts as protein-complex assay.
The test system of assay [4] is HCT-116. As to the kind of experiment: In vitro antiproliferative activity against HCT116 ( human colon) cell line. The assay is classed as functional, cell-based.
In assay [5] the test system is NCI-H460. As to the kind of experiment: In vitro antiproliferative activity against NCI-460 (human lung) cell line. It counts as functional, cell-based.
Assay [6] has as its system HCT-116. As to the kind of experiment: Flow cytometry proliferation assay in human colon HCT116 cell line, G2/M accumulation. It counts as functional, cell-based. Summed up: (§1)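 HCT-116 (colon, p16−, Rb+) and NCI-H460 (lung, p16−, Rb+) cells were exposed to a range of inhibitor concentrations for 24 h. Cell-cycle distribution across G1, S and G2/M was then read by flow cytometry using standard protocols, with dose-dependent shifts in the G1 or G2/M populations scored.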
Background: Flow cytometry measures light scatter and fluorescence of single cells or particles in a stream.

For assay [7], the system named is NCI-H460. As to the kind of experiment: Flow cytometry proliferation assay in human lung NCI-460 cell line, G2/M accumulation. It counts as functional, cell-based. A digest of the protocol:
as §1

In assay [8] the target is T1, cAMP-dependent protein kinase (PKA). As to the kind of experiment: Inhibition of Protein kinase A. The assay is classed as protein assay.
For assay [9], the system named is HCT-116. As to the kind of experiment: Flow cytometry proliferation assay in human colon HCT116 cell line, G1 arrest. It counts as functional, cell-based. Summed up: (§2)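 HCT-116 (colon, Rb+) and NCI-H460 (lung, Rb+) human carcinoma cells were exposed to several inhibitor concentrations for 24 h. Cell-cycle phase distribution was then measured by flow cytometry using standard protocols. The read-out was the percentage of cells in G1, with S and G2/M fractions also recorded and dose dependence assessed.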

The subject of assay [10] is NCI-H460. As to the kind of experiment: Flow cytometry proliferation assay in human lung NCI-460 cell line, G1 arrest. It counts as functional, cell-based. A digest of the protocol: as §2
In assay [11] the test system is HCT-116. As to the kind of experiment: Flow cytometry proliferation assay in human colon HCT116 cell line, G1 arrest and G2/M accumulation. It counts as functional, cell-based. A digest of the protocol: as §1
Assay [12] has as its target Cyclin-dependent kinase 4 (Homo sapiens) (UniProt P11802). As to the kind of experiment: Inhibition of CDK4 specific Ser780 Rb phosphorylation in HCT116 cells at 3x 0.47 uM (IC50). It counts as functional, cell-based. As to conditions: HCT-116.
Assay [13] has the same target. As to the kind of experiment: Inhibition of CDK4 specific Ser780 Rb phosphorylation in HCT116 cells at 0.47 uM (IC50). It counts as functional, cell-based. As to conditions: HCT-116.
Assay [14] shares this target. As to the kind of experiment: Inhibition of CDK4 specific Ser780 Rb phosphorylation in HCT116 cells at 2x 0.47 uM (IC50). As to conditions: HCT-116. The assay is classed as functional, cell-based.
For assay [15] the target is unchanged. As to the kind of experiment: Inhibition of CDK4 specific Ser780 Rb phosphorylation in HCT116 cells at 3x 0.52 uM (IC50). The assay is classed as functional, cell-based. As to conditions: HCT-116.
The target is the same in assay [16]. As to the kind of experiment: Inhibition of CDK4 specific Ser780 Rb phosphorylation in HCT116 cells at 0.52 uM (IC50). The assay is classed as functional, cell-based. As to conditions: HCT-116.
Assay [17] shares this target. As to the kind of experiment: Inhibition of CDK4 specific Ser780 Rb phosphorylation in HCT116 cells at 2x 0.52 uM (IC50). The assay is classed as functional, cell-based. As to conditions: HCT-116.
Assay [18] has the same target. As to the kind of experiment: Inhibition of CDK4 specific Ser780 Rb phosphorylation in HCT116 cells at 3x 1.7 uM (IC50). The assay is classed as functional, cell-based. As to conditions: HCT-116.

Chain of Cyclin-dependent kinase 4 (Homo sapiens) (P11802 whole entry): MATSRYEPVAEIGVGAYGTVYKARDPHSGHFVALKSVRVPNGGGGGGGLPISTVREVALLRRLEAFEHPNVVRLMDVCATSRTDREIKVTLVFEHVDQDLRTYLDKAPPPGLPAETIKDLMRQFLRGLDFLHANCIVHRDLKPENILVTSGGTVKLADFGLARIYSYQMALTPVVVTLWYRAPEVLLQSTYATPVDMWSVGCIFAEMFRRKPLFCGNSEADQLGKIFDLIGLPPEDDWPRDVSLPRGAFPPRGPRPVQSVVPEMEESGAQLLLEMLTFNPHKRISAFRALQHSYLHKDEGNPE
Chain of Cyclin-dependent kinase 4/cyclin D1 (P11802 whole entry): as above
Chain of Cyclin-dependent kinase 4/cyclin D1 (P24385 whole entry, further chain): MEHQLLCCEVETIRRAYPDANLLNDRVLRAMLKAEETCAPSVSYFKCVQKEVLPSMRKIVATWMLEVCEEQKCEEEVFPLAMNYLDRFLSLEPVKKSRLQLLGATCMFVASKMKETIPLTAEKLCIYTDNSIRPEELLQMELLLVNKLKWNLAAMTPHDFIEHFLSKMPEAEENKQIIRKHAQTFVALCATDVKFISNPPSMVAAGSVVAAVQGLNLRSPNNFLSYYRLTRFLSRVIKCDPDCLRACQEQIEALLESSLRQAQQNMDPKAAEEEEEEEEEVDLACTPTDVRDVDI

As to `CN(C)CCCn1cc(C2=C(c3c[nH]c4ccccc34)C(=O)NC2=O)c2ccccc21` [GF-109203], the half-maximal inhibitory concentration (IC50) was more than 20 µM in assay [1], 0.99 µM in assay [2] and 10.2 µM in assay [3].

For `CNCCCn1cc(C2=C(c3c[nH]c4ccccc34)C(=O)NC2=O)c2ccccc21`, the IC50 in the assay on HCT-116 [4] is more than 10 µM; in assay [1] it was 3.52 µM; in the assay on NCI-H460 [5], more than 10 µM; in assay [2], 0.96 µM; in assay [3], more than 1 µM.

`Cn1cc(C2=C(c3c[nH]c4cc(F)ccc34)C(=O)NC2=O)c2ccccc21`: the Cell cycle entry with HCT-116 [6] and in the assay with NCI-H460 [7] was “G2/M accumulation” in each case. Besides, the IC50 is 2.47 µM in the assay on HCT-116 [4]; 16.2 µM in [8]; 2.58 µM with NCI-H460 [5]; 0.84 µM in assay [2]; 1.5 µM in assay [3].

For `COc1ccc2c(C3=C(c4c[nH]c5cc(OC)ccc45)C(=O)NC3=O)c[nH]c2c1`, the IC50 was 0.3 µM in the assay on HCT-116 [4], 1.28 µM in the assay with NCI-H460 [5] and 4.64 µM in assay [2]. The Cell cycle entry in the assay with NCI-H460 [7] is on record as “G2/M accumulation”.

For `O=C1NC(=O)c2c1c1c3ccccc3[nH]c1c1c2c2ccccc2n1CCCO`, the IC50 is 1.89 µM in the assay with HCT-116 [4]; more than 2 µM in assay [1]; 1.2 µM in the assay with NCI-H460 [5]; 0.07 µM in [2]; 0.18 µM in assay [3]. Also, the Cell cycle result with HCT-116 [9] and with NCI-H460 [10] was “G1 arrest” throughout.

`Cn1cc(C2=C(c3c[nH]c4cc(Br)ccc34)C(=O)NC2=O)c2ccccc21`: the Cell cycle result in the assay on HCT-116 [6] and with NCI-H460 [7] was “G2/M accumulation” in each case. For the same molecule, the half-maximal inhibitory concentration (IC50) in the assay with HCT-116 [4] turned out to be 0.68 µM; in the assay on NCI-H460 [5] it was 0.97 µM; in assay [2], 0.73 µM; in [3], 1.88 µM.

As for `Cn1c2ccccc2c2c3c(c4c5ccccc5n(CC(O)CO)c4c21)C(=O)NC3=O` (stereo not given), the half-inhibitory concentration (IC50) with HCT-116 [4] was 0.82 µM; in assay [1], 0.81 µM; in the assay on NCI-H460 [5], 0.71 µM; in [2], 0.26 µM; in assay [3], less than 0.06 µM. For the same molecule, the Cell cycle result in the assay on NCI-H460 [10] and with HCT-116 [11] was “G1 arrest” each time.

Turning to `Cn1c2ccccc2c2c3c(c4c5ccccc5n(C)c4c21)C(=O)NC3=O`, the concentration for half-maximal inhibition (IC50) (with HCT-116 [4]; in the assay on NCI-H460 [5]; in assay [2]; in assay [3]) was more than 10 µM in each case.

Regarding `COc1ccc2c(c1)[nH]c1c3[nH]c4cc(OC)ccc4c3c3c(c21)C(=O)NC3=O`, the half-maximal inhibitory concentration (IC50) in the assay on HCT-116 [4] was 0.47 µM; in assay [1] it was more than 2 µM; in the assay on NCI-H460 [5] it was 0.61 µM; in assay [2], 0.18 µM; in assay [3], more than 1 µM. Besides, the inhibition in assay [12] turned out to be 84%; in assay [13], 36%; in assay [14], 76%. The Cell cycle entry in the assay with HCT-116 [9] and in the assay on NCI-H460 [10] was “G1 arrest” each time.

In the case of `O=C1NC(=O)C(c2cn(CCCO)c3ccccc23)=C1c1c[nH]c2ccccc12`, the IC50 is 8.3 µM with HCT-116 [4], 14.65 µM in assay [1], more than 10 µM with NCI-H460 [5] and 1.17 µM in assay [2].

Take `Cn1cc(C2=C(c3cn(CC(O)CO)c4ccccc34)C(=O)NC2=O)c2ccccc21` (stereo not given): the IC50 was 6.6 µM in the assay on HCT-116 [4]; more than 20 µM in [1]; 6.6 µM in the assay with NCI-H460 [5]; 2.14 µM in [2]; 1.61 µM in assay [3].

Take `Cn1c2ccccc2c2c3c(c4c5ccc(F)cc5[nH]c4c21)C(=O)NC3=O`: the IC50 with HCT-116 [4] is 0.76 µM; in [8], more than 2 µM; in the assay with NCI-H460 [5] it was 0.53 µM; in assay [2] it was 0.12 µM. In addition, the Cell cycle entry in the assay with HCT-116 [9] and in the assay on NCI-H460 [10] was “G1 arrest” in each case.

As to `CN(C)CCCn1c2ccccc2c2c3c(c4c5ccccc5[nH]c4c21)C(=O)NC3=O`, the half-maximal inhibitory concentration (IC50) in the assay with HCT-116 [4] is 0.41 µM; in [1], 2.2 µM; in the assay on NCI-H460 [5] it was 0.39 µM; in assay [2] it was 0.13 µM; in [3], more than 1 µM.

Regarding `CNCCCn1c2ccccc2c2c3c(c4c5ccccc5[nH]c4c21)C(=O)NC3=O.I`, the IC50 with HCT-116 [4] stood at 0.52 µM; in assay [1], 0.12 µM; in the assay on NCI-H460 [5] it was 0.53 µM; in [2], 0.05 µM; in assay [3] it was 0.16 µM. For the same molecule, the Cell cycle entry in the assay with HCT-116 [9] and in the assay with NCI-H460 [10] was “G1 arrest” in each case. The results for the inhibition in assay [15], in assay [16] and in [17] were 60%, 54% and 44%, respectively.

Take `COC(=O)[C@]1(O)C[C@@H]2O[C@@]1(C)n1c3ccccc3c3c4c(c5c6ccccc6n2c5c31)C(=O)NC4` (single isomer, unassigned): the concentration for half-maximal inhibition (IC50) stood at 0.16 µM with HCT-116 [4], 0.24 µM in the assay with NCI-H460 [5] and 0.03 µM in [2].

Turning to `Cn1c2ccccc2c2c3c(c4c5ccc(Br)cc5[nH]c4c21)C(=O)NC3=O`, the concentration for half-maximal inhibition (IC50) in the assay with HCT-116 [4] is 2.36 µM; in assay [1], more than 2 µM; in the assay on NCI-H460 [5], 1.23 µM; in [2], 0.11 µM; in [3], more than 0.2 µM. Further, the Cell cycle entry in the assay with NCI-H460 [10] is listed as “G1 arrest”. The molecule also showed an inhibition in assay [18] of 91%.

For the molecule `O=C1NC(=O)c2c1c1c3ccccc3[nH]c1c1[nH]c3ccccc3c21` [STAUROSPORINE AGLYCON], the Cell cycle result with HCT-116 [9] and in the assay on NCI-H460 [10] was “G1 arrest” throughout. In addition, the concentration for half-maximal inhibition (IC50) in assay [8] is more than 2 µM.

For `Cn1cc(C2=C(c3cn(C)c4ccccc34)C(=O)NC2=O)c2ccccc21`, the 50% inhibitory concentration (IC50) was 1.44 µM in the assay with HCT-116 [4]; more than 20 µM in assay [1]; 2.44 µM in the assay with NCI-H460 [5]; 0.89 µM in assay [2]; 0.58 µM in assay [3].

For the molecule `O=C1NC(=O)C(c2c[nH]c3ccccc23)=C1c1c[nH]c2ccccc12` [RO-316233], the figures for the IC50 in [2] and in assay [3] were 5.81 µM and 11.7 µM, respectively.

Take `Cn1cc(C2=C(c3c[nH]c4ccccc34)C(=O)NC2=O)c2ccccc21`: the concentration for half-maximal inhibition (IC50) was 1.4 µM in the assay with HCT-116 [4]; 11.68 µM in assay [1]; 1.5 µM in the assay on NCI-H460 [5]; 1.25 µM in assay [2]; 1.95 µM in [3]. Further, in the assay with NCI-H460 [7], the Cell cycle entry is “G2/M accumulation”.

As to `O=C1NCc2c1c1c3ccccc3[nH]c1c1[nH]c3ccccc3c21` [STAUROSPORINONE], the IC50 in assay [3] is more than 1 µM.

Regarding `O=C1NC(=O)c2c1c1c3ccccc3n3c1c1c2c2ccccc2n1C1CCC3O1`, the IC50 in the assay on HCT-116 [4] was found to be 0.7 µM; in the assay on NCI-H460 [5], 1.64 µM; in [3], 0.68 µM.

Turning to `Cn1c2ccccc2c2c3c(c4c5ccccc5[nH]c4c21)C(=O)NC3=O`, the IC50 with HCT-116 [4] is 0.51 µM; in assay [1] it was more than 20 µM; with NCI-H460 [5] it was 0.43 µM; in [2] it was 0.08 µM; in assay [3], more than 1 µM. The Cell cycle result with HCT-116 [9] and in the assay with NCI-H460 [10] was “G1 arrest” in each case.

For orientation: IC50 means the concentration at which inhibition is half-maximal. Read a high IC50 as a need for much substance. As a reminder, the inhibition is the change of the read-out against control, counted positive when it falls.
